Source: ChEMBL document CHEMBL4513216, “Probing the Open Global Health Chemical Diversity Library for Multistage-Active Starting Points for Next-Generation Antimalarials” (ACS Infect Dis, 2020)

Assay: Toxicity liver stage against HepG2, at 10uM
Type: cell-based
Parameters: test concentration 10 uM, cell line HepG2-A16-CD81EGFP
Conditions: human, HepG2-A16-CD81EGFP cells; read-out: INHIBITION
Summary of the method: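 Uninfected HepG2-A16-CD81EGFP cells, 3 × 10^3 per well, 1536-well, plated on prespotted compound at 10 μM final, parasite-free screening media added to match infected plates; puromycin 10 μM positive, DMSO 0.5% negative; run in parallel with 48 h PbLuc assay at 37 °C, 5% CO2; viability by CellTiter-Glo luminescence, normalized to controls.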

Cc1c(C)n2c(SCC(=O)N3CCCCC3)nnc2[nH]c1=O
cytotoxicity at 10 µM: 3.33%

COc1ccc2nnc(CCC(=O)Nc3nc4c(s3)CCC4)n2n1
cytotoxicity at 10 µM: -4.8%

CC(=O)N1C[C@@H](F)[C@@H](OCc2nc3ccc(C#N)cc3[nH]2)C1
cytotoxicity at 10 µM: -0.302%

Cc1noc([C@@H]2C[C@H](NC(=O)Nc3cccc(F)c3)CN2C)n1
cytotoxicity at 10 µM: -2.17%

COc1cccc(CN2CCCCCC2c2sccc2C)c1O (stereo unspecified)
cytotoxicity at 10 µM: 7.18%

COCCn1ccc2c(C(=O)NCC3CCCO3)cccc21 (stereo unspecified)
cytotoxicity at 10 µM: 1.53%

CCCS(=O)(=O)c1ccc(N2CCC(Cc3ccccc3)CC2)nn1
cytotoxicity at 10 µM: -7.91%

COc1ccc(S(=O)(=O)NCCCc2ccc(N(C)C)cc2)cc1F
cytotoxicity at 10 µM: -2.59%

COc1ccccc1C(=O)N1CC2(COC(C)(C)OC2)C1
cytotoxicity at 10 µM: -6.4%

CC(C)C(=O)N1CCC(C2C(=O)Nc3ccccc32)CC1 (stereo unspecified)
cytotoxicity at 10 µM: -1.54%

CCN1C(=O)CCCC12CCCN(C(=O)c1occc1C)C2 (stereo unspecified)
cytotoxicity at 10 µM: 2.88%

Cn1nnc2c1CCN(C(=O)CC1CC1)C2COCCN1CCCC1 (stereo unspecified)
cytotoxicity at 10 µM: 17.4%

Cn1cnc2c1C(COCC1CC1)CN(C(=O)c1cccs1)C2 (stereo unspecified)
cytotoxicity at 10 µM: 7.63%

CCc1nnc2sc(-c3cc(C(C)C)n[nH]3)nn12
cytotoxicity at 10 µM: -7.37%

O=c1c2cnc(N3CCCC3)nc2ccn1-c1cccc(C(F)(F)F)c1
cytotoxicity at 10 µM: 16.9%

O=C(CCc1nc2cccnc2[nH]1)NCc1cccnc1
cytotoxicity at 10 µM: 7.72%

CCOc1ccc(N2CCCN=C2NC(=O)c2cccc(Cl)c2)cc1
cytotoxicity at 10 µM: -10.1%

O=C(Cn1cccn1)N1CCC(c2nnc(-c3ccsc3)o2)CC1
cytotoxicity at 10 µM: 6.88%

CS(=O)(=O)N1CCCCCC1c1cc(-c2ccc(F)cc2)no1 (stereo unspecified)
cytotoxicity at 10 µM: 2.97%

CCC(=O)N1CCCCC1c1nc(O)c2c(n1)CN(S(=O)(=O)CC)CC2 (stereo unspecified)
cytotoxicity at 10 µM: 1.7%

Cc1cnc(-c2nc(C3CCN(Cc4ccccc4O)CC3)no2)cn1
cytotoxicity at 10 µM: 3.66%

Cc1noc(CNc2cc3c(cc2Cl)OCCCO3)n1
cytotoxicity at 10 µM: -1.49%

Cc1cc(C)cc(NCCC(=O)NCc2cccnc2N(C)C)c1
cytotoxicity at 10 µM: -0.211%

Cc1nnc(CN2CCCC2c2ccc3c(c2)OCCO3)n1C (stereo unspecified)
cytotoxicity at 10 µM: -0.379%

CC(C)N1CCC(NC(=O)c2cn(-c3ccc(F)cc3)nn2)C1 (stereo unspecified)
cytotoxicity at 10 µM: -5.05%

O=C(NCCCC(=O)N1Cc2ccccc2C1)NCc1ccsc1
cytotoxicity at 10 µM: -15%

CCN(CC)S(=O)(=O)c1ccc(OC)c(NC(=O)CSC)c1
cytotoxicity at 10 µM: -10%

CCCN1CCCC1c1nc(Cc2ccc(F)cc2)no1 (stereo unspecified)
cytotoxicity at 10 µM: -2.74%

Cc1nc(-c2ccco2)ccc1C(=O)NCCN1CCN(C)CC1
cytotoxicity at 10 µM: 3.88%

CC(C)(C)NC(=O)COc1ccc(Oc2ccccn2)cc1
cytotoxicity at 10 µM: 7.32%

CN(C)CCOc1ccc(CNC(=O)c2cccc3[nH]ncc23)cc1
cytotoxicity at 10 µM: 7.99%

CC(=O)Cn1cc(C#N)c(=O)c2cc(Br)ccc21
cytotoxicity at 10 µM: -7.06%

COC(C)c1nc(CN2CCNCC2)cs1 (stereo unspecified)
cytotoxicity at 10 µM: 4.68%

CC(C)S(=O)(=O)NCC1CCCN(C(=O)c2ccc(F)cc2)C1 (stereo unspecified)
cytotoxicity at 10 µM: 4.68%

CC1CCCN(C(=O)Nc2ccc(F)c(C(N)=O)c2)C1 (stereo unspecified)
cytotoxicity at 10 µM: -7.48%

Cc1cc(N2CCCC2c2nnc3n2CCCCC3)nc(C)n1 (stereo unspecified)
cytotoxicity at 10 µM: 9.59%

COC(=O)NCCC(=O)NCC1(c2cccc(Cl)c2)CC1
cytotoxicity at 10 µM: -4.31%

COc1ccc(C)cc1CN(Cc1ncc(C)o1)C1CCN(C)C1 (stereo unspecified)
cytotoxicity at 10 µM: -0.76%

CS(=O)(=O)NC1CCN(CCc2ccccc2)CC1
cytotoxicity at 10 µM: -1.76%

CCc1nsc(NC2CC(=O)N(C(C)(C)C)C2)n1 (stereo unspecified)
cytotoxicity at 10 µM: 5.6%

CS(=O)(=O)Cc1ccc(NC(=O)c2cccnc2)cc1F
cytotoxicity at 10 µM: -1.53%

CC(C)N(CC(N)=O)C(=O)CCC(=O)c1ccc(F)cc1F
cytotoxicity at 10 µM: 0.529%

COCc1nc(C(=O)N2CCN(Cc3ccsc3)CC2)cs1
cytotoxicity at 10 µM: -0.684%

Cc1nc(CNC(=O)N2CCCC(c3ncc[nH]3)C2)sc1C (stereo unspecified)
cytotoxicity at 10 µM: -0.331%

Cc1nc(C2CCCN(C(=O)CCCOc3cccc(F)c3)C2)no1 (stereo unspecified)
cytotoxicity at 10 µM: 9.91%

Cc1ccc(-c2nc(CN3CCOC(c4ccccc4)C3)cs2)o1 (stereo unspecified)
cytotoxicity at 10 µM: -8.11%

CN(CCCC#N)C1CCCN(Cc2noc(C3CC3)n2)C1 (stereo unspecified)
cytotoxicity at 10 µM: -14.5%

CN1CCN(CCCNC(=O)c2cc(Cl)c3c(c2)OCO3)CC1
cytotoxicity at 10 µM: -16.7%

C[C@H]1CN(C(=O)c2cccnc2)C[C@@]12CCN(CCN1CCCC1)C2=O
cytotoxicity at 10 µM: -4.71%

Cc1[nH]c(-c2ccccc2)nc1C(=O)N1CC[C@H](CO)[C@@H](O)C1
cytotoxicity at 10 µM: 76.5%

CC(C)SCCn1ccc2[nH]c(=O)c(C#N)cc2c1=O
cytotoxicity at 10 µM: 3.18%

CN(C)C(C(=O)N1CCC(C#N)CC1)c1ccccc1F (stereo unspecified)
cytotoxicity at 10 µM: -3.59%

CN1CCC(N(C)CCC(=O)N2CCC(OCc3ccccc3)CC2)C1 (stereo unspecified)
cytotoxicity at 10 µM: -6.35%

O=C1OC2(CCN(C(=O)C3NCCc4[nH]cnc43)CC2)c2ccccc21 (stereo unspecified)
cytotoxicity at 10 µM: -7.05%

COc1cccc([C@H]2CN(C(=O)c3cc(C)on3)C[C@@H]2N)c1
cytotoxicity at 10 µM: 3.14%

Cc1nn(CCN2CCSCC2)cc1CNCc1ccccn1
cytotoxicity at 10 µM: 2.28%

CCOCc1nc2c(c(N(C)Cc3nonc3C)n1)CCNCC2
cytotoxicity at 10 µM: 6.7%

N#Cc1cccc(N2CCCC(CO)(Cc3ccccc3F)C2)n1 (stereo unspecified)
cytotoxicity at 10 µM: 1.54%

CC(C)(CN1CCC(Cc2ccc(CO)cc2)C1)N1CCOCC1 (stereo unspecified)
cytotoxicity at 10 µM: -2.71%

CCc1c(C)nn(CCNC(=O)c2csc(C)n2)c1C
cytotoxicity at 10 µM: -2.78%

CN(C)S(=O)(=O)N1CCOCC1CC(=O)NCCOc1ccccc1 (stereo unspecified)
cytotoxicity at 10 µM: 2.38%

CC(C)(C)c1cc(CN2CCOC(CCc3ccccc3)C2)n[nH]1 (stereo unspecified)
cytotoxicity at 10 µM: -5.34%

CCc1nnc(CN(CC)C(=O)C2CC(=O)N(Cc3cccnc3)C2)o1 (stereo unspecified)
cytotoxicity at 10 µM: 2.3%

O=S1(=O)COCCN1CCCOc1ccc(F)cc1
cytotoxicity at 10 µM: 3.57%

Cc1cc(CC(C)NC(=O)c2cccc(CC3CCNCC3)c2)[nH]n1 (stereo unspecified)
cytotoxicity at 10 µM: 11.1%

COc1ccc(-c2n[nH]cc2CN(C)Cc2nnc(C)o2)c(F)c1
cytotoxicity at 10 µM: -3.01%

Cc1c(Cn2ccnc2-c2cc(CN(C)C)cs2)cnn1C
cytotoxicity at 10 µM: -0.309%

COCCc1noc(CNC2CCSC2)n1 (stereo unspecified)
cytotoxicity at 10 µM: -15%

Nc1nccc(N2CCC(Cc3ccccc3Cl)(C(=O)O)CC2)n1
cytotoxicity at 10 µM: -21.8%

OCCOCCN1CCCC1c1nc2cc(F)ccc2[nH]1 (stereo unspecified)
cytotoxicity at 10 µM: -17.5%

Cc1nc(CCN(C)C(=O)C2COc3ccccc3C2)no1 (stereo unspecified)
cytotoxicity at 10 µM: -19.7%

CCCNC(=O)c1ccc(NC(=O)c2cccc(OCC)c2)cc1
cytotoxicity at 10 µM: -10.5%

Cc1csc(Nc2nccnc2C2CCCN2C(=O)C(C)C)n1 (stereo unspecified)
cytotoxicity at 10 µM: 1.3%

Fc1ccc(-c2nc(CNC3CCc4ncnn4C3)co2)cc1 (stereo unspecified)
cytotoxicity at 10 µM: -4.2%

CC(C)c1nc(CN2CCCCC2Cn2cncn2)cs1 (stereo unspecified)
cytotoxicity at 10 µM: -5.06%

Cc1ccc(C(=O)Nc2nc(C)no2)cc1
cytotoxicity at 10 µM: -1.81%

CC(C)c1nn(C)c(N(C)C)c1CNCc1ccc(CO)c(F)c1
cytotoxicity at 10 µM: -5.4%

CNC(=O)NC(=O)CCN1CCN(c2ccc(C(=O)OC)cc2)CC1C (stereo unspecified)
cytotoxicity at 10 µM: -17.8%

Clc1ccc(CN2CCCC2Cn2cncn2)c2ncccc12 (stereo unspecified)
cytotoxicity at 10 µM: -9.66%

Cc1[nH]ncc1C(=O)N1CCCC(c2ccn[nH]2)C1 (stereo unspecified)
cytotoxicity at 10 µM: 0.23%

Cn1cnc2c1CCN(Cc1csc(-c3ccccc3)n1)C2
cytotoxicity at 10 µM: -1.04%

Cn1cc(Cl)cc1C(=O)N1CCN(CCc2cccs2)CC1
cytotoxicity at 10 µM: -11.8%

CC(C(=O)N1CCN(Cc2ccc(C#N)cc2)CC1)n1ccnc1 (stereo unspecified)
cytotoxicity at 10 µM: -9.71%

Cn1ccnc1CN1CCN(CCOc2cccc(C#N)c2)CC1
cytotoxicity at 10 µM: -18%

CN(CC(=O)N1CCCCC1Cn1cccn1)Cc1ccccc1 (stereo unspecified)
cytotoxicity at 10 µM: -3.99%

c1ncn(CC2CCCN2Cc2csc(C3CCCCC3)n2)n1 (stereo unspecified)
cytotoxicity at 10 µM: 1.77%

O=C1C(NS(=O)(=O)c2ccc(F)cc2)CCN1Cc1ccccc1 (stereo unspecified)
cytotoxicity at 10 µM: -3.48%

CC(Cn1cccn1)NC(=O)NCc1ccnc(OC2CCCC2)c1 (stereo unspecified)
cytotoxicity at 10 µM: -4.59%

CCC(C)NC(=O)c1cc(Br)c2c(c1)OCCO2 (stereo unspecified)
cytotoxicity at 10 µM: -14.3%

O=C(CN1CCOC(CNc2cccnn2)C1)NCc1ccccn1 (stereo unspecified)
cytotoxicity at 10 µM: -0.945%

Cc1cnn(CC2CCCN2Cc2noc(-c3ccccc3)n2)c1 (stereo unspecified)
cytotoxicity at 10 µM: 0.441%

COc1ccc(COCC(O)CNC(=O)c2cccc(OC)c2)cc1 (stereo unspecified)
cytotoxicity at 10 µM: -9.05%

CNC(=O)C1CCN(C(=O)NCCc2ccc(Cl)s2)CC1
cytotoxicity at 10 µM: -12.3%

O=C(O)c1cc(S(=O)(=O)Nc2ccc(F)cc2Cl)cc2c1OCCO2
cytotoxicity at 10 µM: -8.12%

CCc1cccc(N2CCC(NC(=O)c3ccncc3)CC2)c1
cytotoxicity at 10 µM: -13.9%

COc1cc(CNCC2CNc3ccnn3C2)ccn1 (stereo unspecified)
cytotoxicity at 10 µM: -0.65%

CN(CC(=O)N1CCCC1c1noc(C2CC2)n1)Cc1ccccc1 (stereo unspecified)
cytotoxicity at 10 µM: -5.09%

Cc1ccccc1CC(=O)N(C)C1CCCC1
cytotoxicity at 10 µM: 6.33%

COc1ccc(Br)c(C(=O)N2CCC(c3n[nH]c(C4CC4)n3)CC2)c1
cytotoxicity at 10 µM: -1.44%

CCn1cnnc1CNC(=O)N1CCN(Cc2ccccc2)CC1
cytotoxicity at 10 µM: -1.3%

COc1c(C2CCCN2C(=O)c2cccc(C(N)=O)c2)c(C)nn1C (stereo unspecified)
cytotoxicity at 10 µM: 0.192%

Cc1cc(CN2CCN(C(=O)c3sccc3C(C)C)CC2)no1
cytotoxicity at 10 µM: -0.962%

CN(C)S(=O)(=O)N1C[C@@H]2CN(Cc3ccoc3)CCO[C@@H]2C1
cytotoxicity at 10 µM: 12.2%

O=C(C1=CCCC1)N1CCC[C@]2(C[C@@H](Oc3ncccc3F)CO2)C1
cytotoxicity at 10 µM: -15.5%

Cc1cccc(CN2C[C@@H]3CN(C(=O)c4ccco4)C[C@@H]3C2=O)n1
cytotoxicity at 10 µM: -0.42%

Cc1cccc(CN2C[C@@H]3CN(C(=O)c4ccsc4)C[C@@H]3C2=O)n1
cytotoxicity at 10 µM: 5.86%

CC(=O)N1CC(=O)N(c2cnn(C)c2)CC12CCN(Cc1ccsc1)C2 (stereo unspecified)
cytotoxicity at 10 µM: -17.6%

C[C@@H]1CN(Cc2ccoc2)C[C@]12CCN(CC(=O)N(C)C)C2=O
cytotoxicity at 10 µM: 2.11%

CC(=O)N1[C@H](CN(C)C)C[C@@H]2CN(C(=O)c3cncc(C)c3)CC[C@@H]21
cytotoxicity at 10 µM: 3.76%

CS(=O)(=O)N1CCO[C@@H]2CCN(Cc3ccncc3)CC[C@H]21
cytotoxicity at 10 µM: 1.15%

COc1cc(N2CCO[C@H]3[C@@H](Oc4cccnc4)CC[C@@H]32)ncn1
cytotoxicity at 10 µM: -3.33%
